14 compounds from ChEMBL document CHEMBL4342524, “Discovery of M-808 as a Highly Potent, Covalent, Small-Molecule Inhibitor of the Menin-MLL Interaction with Strong In Vivo Antitumor Activity” (J Med Chem, 2020) can be followed below.

In one series the test system is HL-60. Description: Growth inhibition of human HL60 cells after 7 days by WST-8 assay. In kind it is functional, cell-based. Particulars: HL-60, 168 h. The gist of the method: (§1)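 Cells cultured in IMDM or RPMI 1640 with 10% FBS at 37 °C, 5% CO2. Growth read by WST-8 at 450 nm after at least 1 h with reagent. Signals normalized to untreated cells and IC50 fitted by nonlinear regression; mean and SD from three independent experiments.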
On the technique in general: Tetrazolium dyes change colour on reduction, which living cells bring about.

A further series relates to MOLM-13. Nature of the series: Growth inhibition of human MOLM13 cells after 7 days by WST-8 assay. The series is classed as functional, cell-based. The conditions noted are these: MOLM-13, 168 h. The gist of the method:
as §1

The test system of another series is MV4-11. Nature of the series: Growth inhibition of human MV4-11 cells after 7 days by WST-8 assay. Particulars: MV4-11, 168 h. In kind it is functional, cell-based. The gist of the method: as §1
The target of series [1] is T1, Menin (Homo sapiens) (UniProt O00255).
T1 sequence (whole entry): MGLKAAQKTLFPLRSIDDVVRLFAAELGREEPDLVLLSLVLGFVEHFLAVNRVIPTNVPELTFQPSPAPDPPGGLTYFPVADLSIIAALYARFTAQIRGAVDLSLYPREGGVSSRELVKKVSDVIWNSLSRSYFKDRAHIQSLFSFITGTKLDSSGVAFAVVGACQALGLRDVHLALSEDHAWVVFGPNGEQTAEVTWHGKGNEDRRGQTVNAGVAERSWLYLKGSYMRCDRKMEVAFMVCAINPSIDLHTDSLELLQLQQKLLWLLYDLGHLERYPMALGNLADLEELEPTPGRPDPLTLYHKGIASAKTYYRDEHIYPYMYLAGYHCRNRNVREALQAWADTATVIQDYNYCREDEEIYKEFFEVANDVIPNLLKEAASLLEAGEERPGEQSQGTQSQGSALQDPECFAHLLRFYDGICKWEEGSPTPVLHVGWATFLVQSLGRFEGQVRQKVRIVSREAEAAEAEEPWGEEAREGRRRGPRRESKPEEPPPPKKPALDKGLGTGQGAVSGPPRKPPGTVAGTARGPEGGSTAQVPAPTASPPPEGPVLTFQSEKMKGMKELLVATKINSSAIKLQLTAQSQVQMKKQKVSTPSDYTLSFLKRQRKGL
Nature of the series: Covalent binding affinity to human menin assessed as protein-compound complex formation at protein to compound ratio of 1:1.2 after 1 hr by LC-MS analysis relative to control. In short, it runs like this: (§2)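 Diluted to 1 mg/mL, then run on reverse-phase C4 LC with a 5–100% MeCN/0.2% formic acid gradient and Q-TOF MS. Intact masses obtained by maximum-entropy deconvolution.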

Series [2] concerns the target T1, Menin (Homo sapiens). Nature of the series: Covalent binding affinity to human menin assessed as protein-compound complex formation at protein to compound ratio of 1:1.2 measured after overnight incubation by LC-MS analysis relative to control. The gist of the method: as §2
For series [3], the target named is T2, Menin (Homo sapiens, UniProt O00255).
T2 sequence (O00255 whole entry): T1 sequence (whole entry)
Description: Inhibition of menin (unknown origin) by fluorescence polarization assay. The gist of the method: (§3)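 Competitive FP assay: 4 nM menin and 2 nM fluorescein-labeled tracer (final concentrations) in PBS with 100 μg/mL bovine γ-globulin and 0.01% Triton X-100. Compounds added from DMSO at varying concentrations and incubated 1 h at room temperature. IC50 obtained by nonlinear sigmoidal fitting of the FP decrease against total compound concentration.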
For orientation: In fluorescence polarisation assays a small probe gives low polarisation when free and higher when bound to something large.

The target of series [4] is T2, Menin. Nature of the series: Inhibition of fluorescent labeled tracer binding to Menin (unknown origin) after 1 hr by fluorescence polarization competitive binding assay. In short, it runs like this: as §3
A short description of series [5]: Toxicity in SCID mouse assessed as drug tolerability at 10 mg/kg, iv administered every other day for 1 week. In kind it is organism-based. Particulars: in vivo, 168 h.
Series [6] relates to Mus musculus. Nature of the series: Downregulation of MEIS1 expression in tumors of CB-17 SCID mouse xenografted with human MV4-11 cells at 10 mg/kg, iv administered as single dose and measured after 24 hrs by RT-qPCR analysis relative to control. The series is classed as functional. In short, it runs like this: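 Female C.B-17 SCID mice bearing subcutaneous MV4;11 flank xenografts were given a single IV dose (vehicle control). Tumors were harvested at 24 h, 3 mice per time point, snap-frozen in liquid N2 and ground. Total RNA was reverse-transcribed, and HOXA9, MEIS1 and GAPDH were measured by TaqMan real-time PCR. Relative expression was calculated by the comparative Ct method.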
Background: A xenograft is tissue or cells of one species grown in another, often human tumour cells in immunodeficient mice.

Series [7] concerns Mus musculus. Nature of the series: Downregulation of Hoxa9 expression in tumors of CB-17 SCID mouse xenografted with human MV4-11 cells at 10 mg/kg, iv administered as single dose and measured after 24 hrs by RT-qPCR analysis. The series is classed as functional, organism-based. The gist of the method:
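MV4;11 subcutaneous xenografts in female C.B-17 SCID mice; single IV dose of 10 mg/kg or vehicle. Tumors collected 24 h post-dose, 3 mice per group, snap-frozen and powdered. Total RNA converted to cDNA; HOXA9, MEIS1 and GAPDH measured by TaqMan real-time PCR; relative expression by comparative Ct.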

The nature of series [8]: Toxicity in SCID mouse assessed as reduction in body weight at 25 mg/kg, iv administered every other day for 1 week relative to control. The series is classed as organism-based. The arrangement: scale not given: the % may be the effect or the level left. The conditions noted are these: in vivo, 168 h.

Calls of active or inactive are those of the source. The rule behind the calls is not given here.

As to `COC(=O)N[C@H]1CCC[C@@H]1[C@](CN1CCCC1)(c1cccc(F)c1)C1CCN(CC2CN(c3ccc(S(=O)(=O)C4CN(C(=O)/C=C/CN(C)C)C4)cc3)C2)CC1`, the values for the IC50 in the series with HL-60, in the series on MOLM-13 and in the series on MV4-11 were 1400 nM, 15 nM and 5 nM, respectively.
In the case of `COC(=O)N[C@H]1CCC[C@@H]1[C@](CN1CCCCC1)(c1cccc(F)c1)C1CCN(CC2CN(c3ccc(S(=O)(=O)C4CN(C(=O)/C=C/CN(C)C)C4)cc3)C2)CC1`, the half-inhibitory concentration (IC50) in the series with HL-60 came out at 600 nM; in the series with MOLM-13, 157 nM; in the series with MV4-11, 40 nM.
Consider `C=CC(=O)N1CC(S(=O)(=O)c2ccc(N3CC(CN4CCC([C@@](CN5CCC5)(c5cccc(F)c5)[C@H]5CCC[C@@H]5NC(=O)OC)CC4)C3)cc2)C1`, for which the IC50 with HL-60 stood at 2600 nM; in the series with MOLM-13, 374 nM; in the series on MV4-11, 23 nM. Moreover, the Activity on Menin (Homo sapiens) [1] is 50%; on Menin (Homo sapiens) [2] it was 75%.
For `COC(=O)N[C@H]1CCC[C@@H]1[C@](C#N)(c1cccc(F)c1)C1CCN(CC2CN(c3ccc(S(=O)(=O)C4CN(C(=O)/C=C/CN(C)C)C4)cc3)C2)CC1`, the half-inhibitory concentration (IC50) turned out to be 3.3 nM at Menin [3], 1500 nM in the series with HL-60, 19 nM with MOLM-13 and 4 nM in the series on MV4-11. The figures for the Activity at Menin (Homo sapiens) [1] and on Menin (Homo sapiens) [2] were 95% and 100%, respectively.
For the compound `COC(=O)N[C@H]1CCC[C@@H]1[C@](CN1CCC1)(c1cccc(F)c1)C1CCN(CC2CN(c3ccc(S(=O)(=O)C4CN(C(=O)/C=C/CN5CC(F)(F)C5)C4)cc3)C2)CC1`, the IC50 in the series with HL-60 stood at 2800 nM; in the series on MOLM-13, 15 nM; in the series on MV4-11, 4 nM. In addition, the Activity at Menin (Homo sapiens) [1] and at Menin (Homo sapiens) [2] was 0% in each case.
Turning to `CCc1nccn1C[C@@](c1cccc(F)c1)(C1CCN(CC2CN(c3ccc(S(=O)(=O)C4CN(C(=O)/C=C/CN(C)C)C4)cc3)C2)CC1)[C@H]1CCC[C@@H]1NC(=O)OC`, the half-inhibitory concentration (IC50) in the series on HL-60 was more than 10000 nM; in the series with MOLM-13 it was 11 nM; in the series on MV4-11 it was 2 nM; on Menin [4], 1.7 nM. Further, the Activity on Menin (Homo sapiens) [1] and on Menin (Homo sapiens) [2] was 100% each time.
For the compound `COC(=O)N[C@H]1CCC[C@@H]1[C@](CN1CCC1)(c1cccc(F)c1)C1CCN(CC2CN(c3ccc(S(=O)(=O)C4CN(C(=O)/C=C/CN5CCC(F)(F)CC5)C4)cc3)C2)CC1`, the half-inhibitory concentration (IC50) in the series on HL-60 turned out to be 3200 nM; with MOLM-13, 20 nM; in the series with MV4-11, 4 nM. Also, the Activity at Menin (Homo sapiens) [1] and on Menin (Homo sapiens) [2] was 0% each time.
As to `COC(=O)N[C@H]1CCC[C@@H]1[C@](CN(C)C)(c1cccc(F)c1)C1CCN(CC2CN(c3ccc(S(=O)(=O)C4CN(C(=O)/C=C/CN(C)C)C4)cc3)C2)CC1`, the values for the IC50 in the series with HL-60, with MOLM-13 and in the series with MV4-11 were 700 nM, 2 nM and 1.1 nM, respectively.
In the case of `COC(=O)N[C@H]1CCC[C@@H]1[C@](CN1CCC1)(c1cccc(F)c1)C1CCN(CC2CN(c3ccc(S(=O)(=O)C4CN(C(=O)/C=C/CN(C)C)C4)cc3)C2)CC1`, the 50% inhibitory concentration (IC50) with HL-60 stood at 3000 nM; in the series with MOLM-13, 8 nM. Besides, the Activity entry in [5] was “Non-Toxic”; at Menin (Homo sapiens) [1], 75%; in series [8] it was more than 10%; on Menin (Homo sapiens) [2], 100%. In the series with Mus musculus [6], the “fold change (FC)” value is listed as more than 2. Also, the outcome with Mus musculus [7] was Active.
For the compound `COC(=O)N[C@H]1CCC[C@@H]1[C@](Cn1ccnn1)(c1cccc(F)c1)C1CCN(CC2CN(c3ccc(S(=O)(=O)C4CN(C(=O)/C=C/CN(C)C)C4)cc3)C2)CC1`, the concentration for half-maximal inhibition (IC50) is 4800 nM in the series with HL-60 and 14 nM in the series on MOLM-13.
As for `COC(=O)N[C@H]1CCC[C@@H]1[C@](CN1CCC1)(c1cccc(F)c1)C1CCN(CC2CN(c3ccc(S(=O)(=O)C4CN(C(=O)/C=C/CN5CCCC5)C4)cc3)C2)CC1`, the figures for the half-maximal inhibitory concentration (IC50) in the series on HL-60 and with MOLM-13 were 2100 nM and 9 nM, respectively. Further, the Activity entry in series [5] was “Non-Toxic”; on Menin (Homo sapiens) [1], 100%; in [8], more than 10%; at Menin (Homo sapiens) [2], 100%. Besides, in the series with Mus musculus [6], the “fold change (FC)” value is recorded as more than 2. Moreover, in the series on Mus musculus [7], the result was Active.
Regarding `COC(=O)N[C@H]1CCC[C@@H]1[C@](CN1CCC1)(c1cccc(F)c1)C1CCN(CC2CN(c3ccc(S(=O)(=O)C4CN(C(=O)/C=C/CN5CCC5)C4)cc3)C2)CC1`, the IC50 in the series with HL-60 was found to be 2100 nM; with MOLM-13, 3 nM. Also, the Activity on Menin (Homo sapiens) [1] stood at 75%; at Menin (Homo sapiens) [2], 100%.
With `COC(=O)N[C@H]1CCC[C@@H]1[C@](CN1CCC1)(c1cccc(F)c1)C1CCN(CC2CN(c3ccc(S(=O)(=O)C4CN(C(=O)/C=C/CN5CC(F)C5)C4)cc3)C2)CC1`, the figures for the IC50 with HL-60, in the series with MOLM-13 and with MV4-11 were 2000 nM, 3 nM and 1 nM, respectively. The results for the Activity at Menin (Homo sapiens) [1] and on Menin (Homo sapiens) [2] were 20% and 75%, respectively.
Take `COC(=O)N[C@H]1CCC[C@@H]1[C@](CN1CCC1)(c1cccc(F)c1)C1CCN(CC2CN(c3ccc(S(=O)(=O)C4CN(C(=O)/C=C/CN5CCC(F)CC5)C4)cc3)C2)CC1`: the concentration for half-maximal inhibition (IC50) stood at 3600 nM in the series with HL-60, 21 nM in the series with MOLM-13 and 3 nM with MV4-11. Besides, the Activity at Menin (Homo sapiens) [1] amounted to 20%; at Menin (Homo sapiens) [2], 100%.

Usually IC50 stands for the point on the concentration scale where inhibition reaches its midpoint.
